# Results taken from ChEMBL document CHEMBL1208778, “Synthesis and anti-cancer activity of chalcone linked imidazolones” (2010).
# Activity calls are given as the source filed them. No cut-off for these calls is given here.
# Assays:
# [1] = Growth inhibition of human RPMI8266 cells; format: functional
# In short: (§1)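 Five-dose testing was run within the NCI (Bethesda) in vitro Anticancer Screen Program on a panel of 53 human tumour cell lines from nine cancer types. Growth inhibition is reported as GI50.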
# K562 = assay: Growth inhibition of human K562 cells; format: functional; in short: as §1
# A549 = assay: Growth inhibition of human A549 cells; format: functional; in short: as §1
# EKVX = assay: Growth inhibition of human EKVX cells; format: functional; in short: as §1
# HOP-62 = assay: Growth inhibition of human HOP62 cells; format: functional; in short: as §1
# HOP-92 = assay: Growth inhibition of human HOP92 cells; format: functional; in short: as §1
# NCI-H226 = assay: Growth inhibition of human NCI-H226 cells; format: functional; in short: as §1
# NCI-H23 = assay: Growth inhibition of human NCI-H23 cells; format: functional; in short: as §1
# NCI-H322M = assay: Growth inhibition of human NCI-H322M cells; format: functional; in short: as §1
# NCI-H460 = assay: Growth inhibition of human NCI-H460 cells; format: functional; in short: as §1
# NCI-H522 = assay: Growth inhibition of human NCI-H522 cells; format: functional; in short: as §1
# COLO 205 = assay: Growth inhibition of human COLO205 cells; format: functional; in short: as §1
# HCC 2998 = assay: Growth inhibition of human HCC2998 cells; format: functional; in short: as §1
# HCT-116 = assay: Growth inhibition of human HCT116 cells; format: functional; in short: as §1
# HCT-15 = assay: Growth inhibition of human HCT15 cells; format: functional; in short: as §1
# HT-29 = assay: Growth inhibition of human HT-29 cells; format: functional; in short: as §1
# KM12 = assay: Growth inhibition of human KM12 cells; format: functional; in short: as §1
# SW-620 = assay: Growth inhibition of human SW620 cells; format: functional
# In short: (§2)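 Compounds that passed a preliminary screen were tested at five doses in the NCI (Bethesda) in vitro Anticancer Screen Program against a 53-line human tumour panel spanning leukemia, lung, colon, CNS, melanoma, ovarian, renal, prostate and breast. Growth inhibition is reported as GI50.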
# SF-268 = assay: Growth inhibition of human SF268 cells; format: functional; in short: as §1
# SF-295 = assay: Growth inhibition of human SF295 cells; format: functional; in short: as §1
# SF-539 = assay: Growth inhibition of human SF539 cells; format: functional; in short: as §1
# SNB-19 = assay: Growth inhibition of human SNB19 cells; format: functional; in short: as §2
# SNB-75 = assay: Growth inhibition of human SNB75 cells; format: functional; in short: as §2
# U-251 = assay: Growth inhibition of human U251 cells; format: functional; in short: as §2
# A498 = assay: Growth inhibition of human A498 cells; format: functional; in short: as §1
# 786-0 = assay: Growth inhibition of human 786-0 cells; format: functional; in short: as §1
# ACHN = assay: Growth inhibition of human ACHN cells; format: functional; in short: as §1
# CAKI-1 = assay: Growth inhibition of human Caki1 cells; format: functional; in short: as §1
# RXF 393 = assay: Growth inhibition of human RXF393 cells; format: functional; in short: as §1
# SN12C = assay: Growth inhibition of human SN12C cells; format: functional; in short: as §2
# TK-10 = assay: Growth inhibition of human TK10 cells; format: functional; in short: as §2
# UO-31 = assay: Growth inhibition of human UO31 cells; format: functional; in short: as §2
# PC-3 = assay: Growth inhibition of human PC3 cells; format: functional; in short: as §1
# OVCAR-3 = assay: Growth inhibition of human OVCAR-3 cells; format: functional; in short: as §1
# OVCAR-4 = assay: Growth inhibition of human OVCAR4 cells; format: functional; in short: as §1
# OVCAR-5 = assay: Growth inhibition of human OVCAR5 cells; format: functional; in short: as §1
# OVCAR-8 = assay: Growth inhibition of human OVCAR8 cells; format: functional; in short: as §1
# NCI/ADR-RES = assay: Growth inhibition of human NCI/ADR-RES cells; format: functional; in short: as §1
# SK-OV-3 = assay: Growth inhibition of human SKOV3 cells; format: functional; in short: as §2
# MCF7 [2] = assay: Growth inhibition of human MCF7 cells; format: functional; in short: as §1
# MDA-MB-231 = assay: Growth inhibition of human MDA-MB-231 cells; format: functional; in short: as §1
# [3] = Growth inhibition of human Hs 578T cells; format: functional; in short: as §1
# BT-549 = assay: Growth inhibition of human BT549 cells; format: functional; in short: as §1
# T47D = assay: Growth inhibition of human T47D cells; format: functional; in short: as §2
# LOX IMVI = assay: Growth inhibition of human LOXIMVI cells; format: functional; in short: as §1
# Malme-3M = assay: Growth inhibition of human MALME-3M cells; format: functional; in short: as §1
# M14 = assay: Growth inhibition of human M14 cells; format: functional; in short: as §1
# MDA-MB-435 = assay: Growth inhibition of human MDA-MB-435 cells; format: functional; in short: as §1
# SK-MEL-2 = assay: Growth inhibition of human SK-MEL-2 cells; format: functional; in short: as §1
# SK-MEL-28 = assay: Growth inhibition of human SK-MEL-28 cells; format: functional; in short: as §1
# SK-MEL-5 = assay: Growth inhibition of human SK-MEL-5 cells; format: functional; in short: as §1
# UACC-257 = assay: Growth inhibition of human UACC257 cells; format: functional; in short: as §2
# UACC-62 = assay: Growth inhibition of human UACC62 cells; format: functional; in short: as §2
# MCF7 [4] = assay: Cell cycle arrest in human MCF7 cells assessed as accumulation at G0 phase at 10 uM after 24 hrs by FACS analysis; format: functional
# In short: (§3)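 MCF-7 breast carcinoma cells were exposed to 10 µM test compound for 24 h, with DMSO as the vehicle control. Cell-cycle distribution was read by FACS as the percentage of cells in G0, G1, S and G2/M.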
# MCF7 [5] = assay: Cell cycle arrest in human MCF7 cells assessed as accumulation at G1 phase at 10 uM after 24 hrs by FACS analysis; format: functional; in short: as §3
# MCF7 [6] = assay: Cell cycle arrest in human MCF7 cells assessed as accumulation at S phase at 10 uM after 24 hrs by FACS analysis; format: functional; in short: as §3
# MCF7 [7] = assay: Cell cycle arrest in human MCF7 cells assessed as accumulation at G2/M phase at 10 uM after 24 hrs by FACS analysis; format: functional; in short: as §3
# MCF7 [8] = assay: Cell cycle arrest in human MCF7 cells assessed as accumulation at G0 phase at 30 uM after 24 hrs by FACS analysis; format: functional
# In short: (§4)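 MCF-7 cells were treated at 30 µM for 24 h alongside a DMSO control. Fractions in G0, G1, S and G2/M phases were measured by FACS, and values are means of three experiments.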
# MCF7 [9] = assay: Cell cycle arrest in human MCF7 cells assessed as accumulation at G1 phase at 30 uM after 24 hrs by FACS analysis; format: functional; in short: as §4
# MCF7 [10] = assay: Cell cycle arrest in human MCF7 cells assessed as accumulation at S phase at 30 uM after 24 hrs by FACS analysis; format: functional; in short: as §4
# MCF7 [11] = assay: Cell cycle arrest in human MCF7 cells assessed as accumulation at G2/M phase at 30 uM after 24 hrs by FACS analysis; format: functional; in short: as §4
# MCF7 [12] = assay: Induction of apoptosis in human MCF7 cells assessed as decrease in procaspase 7 level at 30 uM after 24 hrs by Western blot analysis; format: functional, cell-based
# In short: (§5)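 MCF-7 breast carcinoma cells were exposed to 30 µM compound for 24 h, with CA-4 as positive control. Cell lysates were then immunoblotted with antibodies to procaspase-7 and cleavage-specific PARP, using β-actin as loading control.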
# MCF7 [13] = assay: Induction of apoptosis in human MCF7 cells assessed as […] in PARP cleavage at 30 uM after 24 hrs by Western blot analysis; format: functional, cell-based; in short: as §5
structure (smiles),measurement,setting,value
COc1cc(/C=C/C(=O)c2cccc(-n3cc(-c4ccc(Cl)cc4)[nH]c3=O)c2)cc(OC)c1OC,GI50,[1],3.92 µM
same,GI50,K562,3.69 µM
same,GI50,A549,inactive
same,GI50,EKVX,inactive
same,GI50,HOP-62,inactive
same,GI50,HOP-92,inactive
same,GI50,NCI-H226,inactive
same,GI50,NCI-H23,3.56 µM
same,GI50,NCI-H322M,12.9 µM
same,GI50,NCI-H460,3.74 µM
same,GI50,NCI-H522,4.1 µM
same,GI50,COLO 205,7.38 µM
same,GI50,HCC 2998,2.46 µM
same,GI50,HCT-116,1.39 µM
same,GI50,HCT-15,3.85 µM
same,GI50,HT-29,2 µM
same,GI50,KM12,5.45 µM
same,GI50,SW-620,1.75 µM
same,GI50,SF-268,5.07 µM
same,GI50,SF-295,24.3 µM
same,GI50,SF-539,3.49 µM
same,GI50,SNB-19,16.1 µM
same,GI50,SNB-75,inactive
same,GI50,U-251,2.12 µM
same,GI50,A498,30.2 µM
same,GI50,786-0,2.14 µM
same,GI50,ACHN,7.17 µM
same,GI50,CAKI-1,inactive
same,GI50,RXF 393,3.22 µM
same,GI50,SN12C,5.14 µM
same,GI50,TK-10,6.46 µM
same,GI50,UO-31,7.03 µM
same,GI50,PC-3,inactive
same,GI50,OVCAR-3,2.4 µM
same,GI50,OVCAR-4,11.4 µM
same,GI50,OVCAR-5,3.11 µM
same,GI50,OVCAR-8,3.85 µM
same,GI50,NCI/ADR-RES,2.36 µM
same,GI50,SK-OV-3,31.4 µM
same,GI50,MCF7 [2],1.74 µM
same,GI50,MDA-MB-231,13.8 µM
same,GI50,[3],5.96 µM
same,GI50,BT-549,12.3 µM
same,GI50,T47D,6.65 µM
same,GI50,LOX IMVI,1.72 µM
same,GI50,Malme-3M,18.1 µM
same,GI50,M14,4.36 µM
same,GI50,MDA-MB-435,3.63 µM
same,GI50,SK-MEL-2,3.44 µM
same,GI50,SK-MEL-28,10.9 µM
same,GI50,SK-MEL-5,8.7 µM
same,GI50,UACC-257,17.4 µM
same,GI50,UACC-62,8.88 µM
same,Activity,MCF7 [4],4.49%
same,Activity,MCF7 [5],67.68%
same,Activity,MCF7 [6],13.91%
same,Activity,MCF7 [7],13.92%
same,Activity,MCF7 [8],12%
same,Activity,MCF7 [9],44%
same,Activity,MCF7 [10],17%
same,Activity,MCF7 [11],27%
COc1ccc(/C=C\c2cc(OC)c(OC)c(OC)c2)cc1O [COMBRETASTATIN A4],Activity,MCF7 [4],9.45%
same,Activity,MCF7 [5],11.79%
same,Activity,MCF7 [6],9.96%
same,Activity,MCF7 [7],68.8%
same,Activity,MCF7 [8],11.64%
same,Activity,MCF7 [9],25.04%
same,Activity,MCF7 [10],39.63%
same,Activity,MCF7 [11],23.69%
same,Activity,MCF7 [12],inactive
same,Activity,MCF7 [13],inactive
